Activity calls are given as the source filed them. The calls are words filed in the database; no cut-off is given here.
How the values were obtained:
CYP3A4 [1] = biological target: T1, CYP3A4 (Homo sapiens, UniProt P08684); assay: Inhibition of CYP3A4 in human liver microsomes using testosterone as substrate at 10 uM by LC-MS-MS analysis relative to control; format: ADME, Microsome; conditions: probe testosterone
CYP3A4 [2] = biological target: T1, CYP3A4; assay: Time dependent inhibition of CYP3A4 in human liver microsomes using testosterone as substrate at 10 uM preincubated for 30 mins by LC-MS-MS analysis relative to control; format: ADME, Microsome; conditions: probe testosterone, read-out: TDI
Method in brief: (§1)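 CYP3A4 metabolism of testosterone was measured after 0 or 30 min preincubation of enzyme with test article at the indicated concentration. Activity lost via preincubation, relative to the zero-minute control with the same inhibitor, was the end point. 6β-OH testosterone was detected by LC-MS/MS with cortisone as internal standard.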

[3] = Oral bioavailability in dog; format: ADME, organism-based, Canis lupus familiaris; conditions: in vivo
[4] = Half life in dog; format: ADME, organism-based, Canis lupus familiaris; conditions: in vivo
[5] = biological target: Voltage-gated inwardly rectifying potassium channel KCNH2 (Homo sapiens, UniProt Q12809); assay: Inhibition of human ERG
[6] = Volume of distribution at steady state in dog; format: ADME, organism-based, Canis lupus familiaris; conditions: in vivo, read-out: Vdss
[7] = Half life in rat; format: ADME, organism-based; conditions: in vivo
[8] = Oral bioavailability in rat; format: ADME, organism-based; conditions: in vivo
[9] = Plasma clearance in dog; format: ADME, organism-based, Canis lupus familiaris
[10] = Volume of distribution at steady state in rat; format: ADME, organism-based; conditions: in vivo, read-out: Vdss
[11] = Plasma clearance in rat; format: ADME, organism-based
Mus musculus [12] = assay: In vivo inhibition of c-MET phosphorylation at tyrosine Y1349 in human GTL16 cells xenografted in po dosed mouse after 8 hrs by Western blotting analysis; format: functional, organism-based; conditions: GTL 16, 8 h
GTL 16 [13] = assay: Antitumor activity against human GTL16 cells expressing c-MET xenografted in CD1 nu/nu mouse assessed as tumor growth inhibition at 100 mg/kg, po qd for 21 days; format: functional, organism-based; set-up: dose 100 mg/kg
[14] = Antitumor activity against human GTL16 cells expressing c-MET xenografted in CD1 nu/nu mouse assessed as tumor growth inhibition at 100 mg/kg, po bid for 21 days relative to control; format: functional; conditions: GTL 16, 504 h, read-out: TGI
Method in brief: (§2)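 Mice carrying GTL-16 tumours received the compound orally; tumour growth was compared with the vehicle-treated group by two-way repeated measures ANOVA.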

[15] = biological target: T2, Tyrosine-protein kinase Mer (Homo sapiens) (UniProt Q12866); assay: Inhibition of MER (unknown origin) relative to control; conditions: concentration not given here
T2 sequence (whole entry): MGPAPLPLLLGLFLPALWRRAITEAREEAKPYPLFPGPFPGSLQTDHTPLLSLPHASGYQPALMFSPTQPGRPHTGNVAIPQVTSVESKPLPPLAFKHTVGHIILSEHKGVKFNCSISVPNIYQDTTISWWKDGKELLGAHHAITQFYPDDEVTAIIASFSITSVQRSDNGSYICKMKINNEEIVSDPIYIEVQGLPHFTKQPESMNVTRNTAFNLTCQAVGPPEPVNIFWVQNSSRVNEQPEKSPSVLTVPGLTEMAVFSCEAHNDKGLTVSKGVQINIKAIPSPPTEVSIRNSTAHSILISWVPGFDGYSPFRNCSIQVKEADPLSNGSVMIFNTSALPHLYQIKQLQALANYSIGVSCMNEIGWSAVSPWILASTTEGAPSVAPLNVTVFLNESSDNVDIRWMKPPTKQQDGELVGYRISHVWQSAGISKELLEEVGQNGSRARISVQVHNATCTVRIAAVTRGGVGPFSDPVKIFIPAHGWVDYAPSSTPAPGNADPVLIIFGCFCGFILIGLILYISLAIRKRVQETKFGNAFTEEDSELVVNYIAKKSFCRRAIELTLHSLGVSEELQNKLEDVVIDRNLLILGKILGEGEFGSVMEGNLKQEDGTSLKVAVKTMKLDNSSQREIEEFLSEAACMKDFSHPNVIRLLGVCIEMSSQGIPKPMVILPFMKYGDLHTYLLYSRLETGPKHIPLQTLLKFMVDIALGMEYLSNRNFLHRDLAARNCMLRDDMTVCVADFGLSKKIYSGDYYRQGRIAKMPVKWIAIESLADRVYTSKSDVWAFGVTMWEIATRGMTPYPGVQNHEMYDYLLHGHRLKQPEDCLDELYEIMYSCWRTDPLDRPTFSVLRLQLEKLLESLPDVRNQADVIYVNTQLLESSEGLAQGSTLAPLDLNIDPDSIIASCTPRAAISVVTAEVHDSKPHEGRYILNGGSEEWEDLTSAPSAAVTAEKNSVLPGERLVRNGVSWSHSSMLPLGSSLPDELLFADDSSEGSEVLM
Method in brief: (§3)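 Kinase selectivity was assessed at a 10 μM or 0.1 μM test concentration, as footnoted per entry.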

GTL 16 [16] = assay: Antitumor activity against human GTL16 cells expressing c-MET xenografted in po dosed CD1 nu/nu mouse assessed as tumor growth inhibition administered bid for 21 days; format: functional, organism-based; method in brief: as §2
[17] = biological target: Tyrosine-protein kinase Fes/Fps (Homo sapiens) (UniProt P07332); assay: Inhibition of FES (unknown origin) relative to control; conditions: concentration not given here; method in brief: as §3
[18] = biological target: Hepatocyte growth factor receptor (Homo sapiens) (UniProt P08581); conditions: 1 uM
[19] = Antitumor activity against human GTL16 cells expressing c-MET xenografted in CD1 nu/nu mouse assessed as tumor growth inhibition at 3 mg/kg, po bid for 21 days relative to control; format: functional; conditions: GTL 16, 504 h, read-out: TGI; method in brief: as §2
Mus musculus [20] = assay: In vivo inhibition of c-MET phosphorylation at tyrosine Y1349 in human GTL16 cells xenografted in po dosed mouse after 1 hr by Western blotting analysis; format: functional, organism-based; conditions: GTL 16, 1 h
Method in brief: (§4)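 Mice carrying GTL-16 xenografts received a single oral dose of 10, 30, 100 or 400 mg/kg and were euthanized 1 h after dosing. Phospho-c-Met (Y1349) and total c-Met in the tumours were measured by quantitative Western blotting. Plasma total drug was also measured, and in vivo IC50 was deduced from the relationship between plasma level and tumour pY1349.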

[21] = biological target: T3, Macrophage-stimulating protein receptor (Homo sapiens, UniProt Q04912); conditions: 1 uM
Cytochrome P450 2C9 = Cytochrome P450 2C9 (Homo sapiens, UniProt P11712); assay: Inhibition of CYP2C9 (unknown origin); format: ADME
[22] = biological target: Vascular endothelial growth factor receptor 3 (Homo sapiens) (UniProt P35916); assay: Inhibition of FLT4 (unknown origin) relative to control; conditions: concentration not given here; method in brief: as §3
[23] = Antitumor activity against human GTL16 cells expressing c-MET xenografted in CD1 nu/nu mouse assessed as tumor growth inhibition at 30 mg/kg, po bid for 21 days relative to control; format: functional; conditions: GTL 16, 504 h, read-out: TGI; method in brief: as §2
[24] = Antitumor activity against human GTL16 cells expressing c-MET xenografted in CD1 nu/nu mouse assessed as tumor growth inhibition at 10 mg/kg, po bid for 21 days relative to control; format: functional; conditions: GTL 16, 504 h, read-out: TGI; method in brief: as §2
Mus musculus [25] = assay: In vivo inhibition of c-MET phosphorylation at tyrosine Y1349 in human GTL16 cells xenografted in mouse at 100 mg/kg, po after 1 hr by Western blotting analysis; format: functional, organism-based; set-up: dose 100 mg/kg; method in brief: as §4
Cytochrome P450 2D6 = Cytochrome P450 2D6 (Homo sapiens, UniProt P10635); assay: Inhibition of CYP2D6 (unknown origin); format: ADME
Mus musculus [26] = assay: Toxicity in CD1 nu/nu mouse xenografted with human GLT16 cells assessed as change in body weight relative to control; format: organism-based; conditions: in vivo
Cytochrome P450 3A4 [27] = biological target: T4, Cytochrome P450 3A4 (Homo sapiens, UniProt P08684); assay: Time dependent inhibition of CYP3A4 in human liver microsomes using testosterone as substrate up to 100 uM by LC-MS-MS analysis; format: ADME, Microsome
Method in brief: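 For inactivation kinetics, CYP3A4 testosterone 6β-hydroxylation was quantified by LC-MS/MS as the area ratio of 6β-OH testosterone to the cortisone internal standard. Ki and kinact were obtained by nonlinear regression.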

[28] = biological target: T3, Macrophage-stimulating protein receptor; assay: Inhibition of RON (unknown origin) by TR-FRET assay
[29] = biological target: Fibroblast growth factor receptor 3 (Homo sapiens) (UniProt P22607); assay: Inhibition of FGFR3 (unknown origin) relative to control; conditions: concentration not given here; method in brief: as §3
Cytochrome P450 3A4 [30] = biological target: T4, Cytochrome P450 3A4; assay: Time dependent inhibition of CYP3A4 in human liver microsomes using testosterone as substrate by LC-MS-MS analysis relative to control; format: ADME, Microsome; method in brief: as §1

SMILES: Cn1cc(-c2cnc3ccc4ccc(CS(=O)(=O)NCc5ccncc5)cc4c(=O)c3c2)cn1
- inhibition at 10 µM (CYP3A4 [1]): 97%

SMILES: Cn1cc(-c2cnc3ccc4ccc(CS(=O)(=O)NCc5cccnc5)cc4c(=O)c3c2)cn1
- inhibition at 10 µM (CYP3A4 [1]): 30%
- inhibition at 30 min, 10 µM (CYP3A4 [2]): 0%

SMILES: CN(C)S(=O)(=O)Nc1ccc2ccc3ncc(-c4cnn(C)c4)cc3c(=O)c2c1
- bioavailability [3]: 16%
- half-life [4]: 48 min
- inhibition (INH) [5]: Not Active
- Vd [6]: 3.5 L/kg
- half-life [7]: 42 min
- bioavailability [8]: 24%
- clearance [9]: 57 mL/min/kg
- inhibition at 30 min, 10 µM (CYP3A4 [2]): 30%
- Vd [10]: 2.5 L/kg
- clearance [11]: 40 mL/min/kg

SMILES: Cn1cc(-c2cnc3ccc4ccc(CS(=O)(=O)NCc5ccccn5)cc4c(=O)c3c2)cn1 [MK-8033]
- IC50 (Mus musculus [12]): 1700 nM
- TGI (GTL 16 [13]): Active
- inhibition in vivo at 100 mg/kg [14]: 86%
- bioavailability [3]: 33%
- half-life [4]: 186 min
- Vd [6]: 0.7 L/kg
- inhibition [15]: 60%
- half-life [7]: 48 min
- TGI (GTL 16 [16]): Dose-dependent effect
- inhibition [17]: 60%
- inhibition [18]: > 90%
- inhibition in vivo at 3 mg/kg [19]: 22%
- bioavailability [8]: 35%
- clearance [9]: 3.1 mL/min/kg
- IC50 (Mus musculus [20]): 1300 nM
- inhibition [21]: > 90%
- inhibition at 10 µM (CYP3A4 [1]): 31%
- IC50 (Cytochrome P450 2C9): 14700 nM
- inhibition [22]: 60%
- inhibition in vivo at 30 mg/kg [23]: 57%
- inhibition in vivo at 10 mg/kg [24]: 18%
- inhibition (Mus musculus [25]): Active
- IC50 (Cytochrome P450 2D6): 46200 nM
- inhibition at 30 min, 10 µM (CYP3A4 [2]): 16%
- Activity (Mus musculus [26]): Non-toxic
- TDI (Cytochrome P450 3A4 [27]): Not Active
- Vd [10]: 0.4 L/kg
- IC50 [28]: 7 nM
- clearance [11]: 20 mL/min/kg
- inhibition [29]: 60%

SMILES: Cn1cc(-c2cnc3ccc4ccc(CC(N)=O)cc4c(=O)c3c2)cn1
- TDI (Cytochrome P450 3A4 [30]): < 10%

SMILES: Cn1cc(-c2cnc3ccc4ccc(CS(=O)(=O)NCc5ccc(F)cc5F)cc4c(=O)c3c2)cn1
- inhibition at 10 µM (CYP3A4 [1]): 42%
- inhibition at 30 min, 10 µM (CYP3A4 [2]): 17%

SMILES: CN(C)S(=O)(=O)Cc1ccc2ccc3ncc(-c4cnn(C)c4)cc3c(=O)c2c1
- inhibition at 10 µM (CYP3A4 [1]): 0%
- inhibition at 30 min, 10 µM (CYP3A4 [2]): 6%

SMILES: Cn1cc(-c2cnc3ccc4ccc(CS(=O)(=O)NCCc5ccccn5)cc4c(=O)c3c2)cn1
- inhibition at 10 µM (CYP3A4 [1]): 14%
- inhibition at 30 min, 10 µM (CYP3A4 [2]): 9%

SMILES: Cn1cc(-c2cnc3ccc4ccc(CS(=O)(=O)N[C@@H]5CCCC[C@H]5N)cc4c(=O)c3c2)cn1
- inhibition at 10 µM (CYP3A4 [1]): 30%
- inhibition at 30 min, 10 µM (CYP3A4 [2]): 30%

SMILES: CNS(=O)(=O)Cc1ccc2ccc3ncc(-c4cnn(C)c4)cc3c(=O)c2c1
- inhibition at 10 µM (CYP3A4 [1]): 0%
- inhibition at 30 min, 10 µM (CYP3A4 [2]): 35%

SMILES: Cn1cc(-c2cnc3ccc4ccc(CS(N)(=O)=O)cc4c(=O)c3c2)cn1
- inhibition at 10 µM (CYP3A4 [1]): 0%
- inhibition at 30 min, 10 µM (CYP3A4 [2]): 26%

From ChEMBL document CHEMBL2321765 (J Med Chem, 2013)
